A selection: hits, their analogues and other compounds. The true share with any hit is near 2.6%.
T cruzi inh – inhibitors of intracellular T. cruzi growth, primary screen, luminescence, NIH3T3 host cells; actives 1.4% (n = 300,000); T. cruzi beta-gal in NIH3T3, 90 h; inhibition, % (concentration not given with the values);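 active means mean inhibition across valid replicates above about 55%, limit read from the data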;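 further: signal also drops with host cell toxicity which is not excluded here; higher percent means less beta-gal luminescence so fewer parasites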
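compound dosing = single 50 nL compound addition per well in DMSO | material = NIH/3T3 host cells with β-galactosidase reporter T. cruzi | input = 5,000 host fibroblasts per well | timing = ≥90 h infection period, 3 h prior cell attachment | read-out basis = percent inhibition of parasite-derived β-gal signal | detection = GalScreen β-gal luminescence, detergent lysis, 60 min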
CHT PAM – CHT positive allosteric modulators, primary screen, cell-based, membrane potential dye, choline EC20. High affinity choline transporter 1 (Homo sapiens), Q9GZV3. CHT-expressing cells; hits give high values; LV-AA mutant CHT in HEK293 cells. B-score at 10 µM. actives 0.49% (n = 310,000). AID 488977, 2010;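 active means initial fluorescence not abnormally high and integrated response B-score, plate-corrected, over 3 SD above library mean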
Target sequence (Q9GZV3 whole entry, looked up): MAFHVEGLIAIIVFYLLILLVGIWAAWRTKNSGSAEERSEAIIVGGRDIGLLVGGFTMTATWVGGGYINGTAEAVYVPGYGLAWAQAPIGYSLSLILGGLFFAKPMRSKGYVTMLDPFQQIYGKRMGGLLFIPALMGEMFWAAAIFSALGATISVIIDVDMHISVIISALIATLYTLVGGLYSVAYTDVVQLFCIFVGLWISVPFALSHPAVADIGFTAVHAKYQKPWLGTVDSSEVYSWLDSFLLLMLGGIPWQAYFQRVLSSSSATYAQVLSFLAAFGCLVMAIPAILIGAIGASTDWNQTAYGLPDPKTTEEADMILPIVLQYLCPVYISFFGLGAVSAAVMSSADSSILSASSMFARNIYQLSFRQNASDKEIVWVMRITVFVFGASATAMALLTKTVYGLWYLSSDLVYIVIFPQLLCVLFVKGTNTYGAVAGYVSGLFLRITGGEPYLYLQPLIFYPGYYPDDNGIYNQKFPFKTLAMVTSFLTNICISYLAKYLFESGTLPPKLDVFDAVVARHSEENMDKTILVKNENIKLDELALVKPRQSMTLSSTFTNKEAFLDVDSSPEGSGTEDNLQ
CHT inh – inhibitors of human choline transporter CHT | AID 488975, 2010 | B-score at 10 µM | CHT-expressing cells, membrane potential dye, choline response; hits give low values | actives 0.86% (n = 310,000) | High affinity choline transporter 1 (Homo sapiens), Q9GZV3;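 active means B-score over 3 SD under the library average, and starting fluorescence ratio not unusually high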;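 further: choline stimulus applied at its EC90 after an EC20 pre-addition; B-score computed on integrated fluorescence ratio after choline addition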
PolyA inhibitor – polyadenylation inhibitors in yeast reporter cells, primary screen, luminescence, S. cerevisiae. activity score, % at 12 µM. actives 0.02% (n = 300,000). AID 1875, 2009. S. cerevisiae SKY197-pL101 polyadenylation reporter, beta-gal luminescence; efflux-impaired pdr1/pdr3 knockout yeast; score 100 = 6 SD above DMSO;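 active means lowest replicate activity score at least 50, where 100 means six control SD above control mean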;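 further: yeast exposed to compound for 9 h at 30 °C; higher score means more reporter readthrough which indicates perturbed polyadenylation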
CHT inh conf – CHT inhibitors, confirmation, cell-based, membrane potential dye, duplicate; CHT activity remaining % of control (hits give low values), % at 10 µM; CHT-expressing cells, choline membrane potential dye; LV-to-AA substituted CHT, HEK293 cells; shares compounds with CHT inh; actives 70% (n = 2,400);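 active means choline transporter activity left, mean of duplicates at 10 µM, below buffer-only control mean minus 3 SD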;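 further: depolarization triggered by choline at its EC90 following an EC20 pre-addition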
HEK293 CHT ctr – membrane potential effects in parental HEK293, counter-screen for CHT inhibitor project, cell-based, membrane potential dye; membrane potential ratio readout (active if shifted either direction beyond buffer ±3SD; no single direction) at 10 µM; shares compounds with CHT inh; actives 4% (n = 2,400); choline response; active = decrease or increase beyond buffer ±3SD;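 further: parental cells lack the transporter so any hit is non-specific; ratio is peak minus trough fluorescence over baseline after EC90 choline challenge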
Large screens that a line does not name were inactive (follow-up assays come after a bar, where shown).

Cc1ccc(S(=O)(=O)N/N=C\c2cn(CC(N)=O)c3ccccc23)cc1	none
CCN(CC)CCCN(C(=O)c1ccco1)c1nc(-c2ccc(C)cc2)cs1	none
CC(/C=C1\SC(=S)N(NC(=O)c2ccncc2)C1=O)=C\c1ccccc1	CHT inh -6.5 | CHT inh conf 15% | HEK293 CHT ctr inactive
CC(C)Cn1c(N)c(C(=O)COC(=O)CCNS(=O)(=O)c2ccccc2)c(=O)n(C)c1=O	CHT inh -6.3 | CHT inh conf 38% | HEK293 CHT ctr inactive
CSc1nnc(-c2ccccc2)o1	none
COc1ccc(Cn2c(=O)c3[nH]cnc3n(-c3ccccc3C)c2=O)cc1	CHT inh -5.5 | CHT inh conf 56% | HEK293 CHT ctr inactive
C=CCNC(=O)N1CCCC(C(=O)c2cccc(OC(C)C)c2)C1 (stereo not given)	none
COc1ccc(CCN(C)C(=O)CN2C(=O)NC3(CCCCC3C)C2=O)cc1OC (stereo not given)	none
COc1ccc(N(CC(=O)NCCC2=CCCCC2)S(=O)(=O)c2ccccc2F)cc1	none
O=C1C(Cl)=C(Nc2ccccc2)C(=O)c2ccccc21	T cruzi inh inconclusive
CC(CSc1nc2ccccc2s1)Cn1c(N2CCCC2)nc2c1c(=O)[nH]c(=O)n2C (stereo not given)	none
N#C/C(=N\Nc1ccc(Cl)cc1)C(N)=S	CHT inh -8.1 | CHT inh conf 39% | HEK293 CHT ctr inactive
CC(C)OC(=O)CN1CCN(S(=O)(=O)c2cc(Cl)ccc2Cl)CC1	CHT inh -6.4 (no result: T cruzi inh, PolyA inhibitor) | CHT inh conf 66% | HEK293 CHT ctr inactive
O=S(=O)(Nc1nc2ccccc2s1)c1ccc(Cl)nc1	none | CHT inh conf 67.0% | HEK293 CHT ctr inactive
Cc1ccc(N2C(=O)C3C4C=CC(CC4)C3C2=O)c([N+](=O)[O-])c1 (stereo not given)	none
COc1ccccc1-c1cc(C(=O)NC2CCCC2)no1	none
O=C(Oc1cccccc1=O)c1ccccc1	CHT inh -6.9 | CHT inh conf inactive | HEK293 CHT ctr inactive
COc1ccc(NC(=O)CN2CCN(C(=S)NC3CCCC3)CC2)cc1	CHT inh -6.29 | CHT inh conf inactive | HEK293 CHT ctr inactive
CC(=O)c1sc(-c2ccc(F)cc2)cc1NS(=O)(=O)c1ccc(C)cc1	none
CC(CCN1CCC(n2nccc2NC(=O)c2ccccc2Cl)CC1)c1ccccc1 (stereo not given)	none
CN1CCN(S(=O)(=O)c2ccc(NS(=O)(=O)c3ccccc3)cc2)CC1	none
COc1cccc(C(=O)Nc2ccc(S(=O)(=O)Nc3cc(C)nc(C)n3)cc2)c1	none
O=S(=O)(c1ccccc1F)N1CCN(CCc2ccccc2)CC1	CHT inh -6.8 | CHT inh conf 48% | HEK293 CHT ctr inactive
COc1ccc(Cl)cc1N(CC(=O)N1CCCCCC1)S(C)(=O)=O	none
COc1ccc(C(=O)C2CCCN(C(=O)c3noc4c3CCCC4)C2)cc1F (stereo not given)	none | CHT inh conf 47% | HEK293 CHT ctr inactive
CCN1C(=O)C2CCCCN2c2ccc(C(=O)NCCOC)cc21 (stereo not given)	none
O=C(Nc1ccc(F)c(Cl)c1)c1cccnc1	CHT inh -6.09 | CHT inh conf inactive | HEK293 CHT ctr inactive
O=C1c2cccc3c(Nc4ccccc4Cl)c([N+](=O)[O-])cc(c23)C(=O)N1CCO	T cruzi inh 59, CHT inh -5.5 | CHT inh conf 71% | HEK293 CHT ctr inactive
O=C(NNC(=S)Nc1ccccc1)c1cc(Br)ccc1Cl	CHT inh -5.8 | CHT inh conf 54% | HEK293 CHT ctr inactive
N=c1c(C(=O)NCC2CCCO2)cc2c(=O)n3ccccc3nc2n1Cc1ccccc1Cl (stereo not given)	none
CC(Oc1ccc(Cl)cc1Cl)C(=O)NC1=NN(c2ccccc2)C(=O)C1 (stereo not given)	CHT inh -6.35 | CHT inh conf 38.9% | HEK293 CHT ctr inactive
S=c1nc(-c2cc(Cl)cc(Cl)c2)[nH][nH]1	CHT inh -5.8 | CHT inh conf 32% | HEK293 CHT ctr inactive
CN(CC(=O)Nc1c(Cl)cccc1Cl)C(=O)C1CCN(C(=O)Nc2ccccc2)CC1	none
O=C(CSc1ccccc1)NCc1ccccc1	none
CC1=C(Nc2ccc(C(=O)O)cc2)C(=O)c2ccccc2C1=O	none
Cc1cc(C)n(CCNC(=O)CC2C(=O)NCCN2Cc2ccccc2C(F)(F)F)n1 (stereo not given)	CHT inh -6.4 | CHT inh conf inactive | HEK293 CHT ctr inactive
N#Cc1ccccc1NS(=O)(=O)c1cc2c3c(c1)CCN3C(=O)CC2	none
COc1cc(OC)c2c(-c3ccccc3)cc(=O)oc2c1C(CCN1CCCC(C)C1)c1ccc2c(c1)OCO2 (stereo not given)	none
O=C(c1ccco1)N1CCN(C(c2cccs2)c2nnnn2C2CCCC2)CC1 (stereo not given)	CHT inh -7.8 | CHT inh conf inactive | HEK293 CHT ctr inactive
COc1ccc(C2C(C#N)=C(N)Oc3c2sc2nc(C)cc(C)c32)cc1 (stereo not given)	none
CCCCNC(=S)NC(=O)c1ccc([N+](=O)[O-])cc1	none
CC(C)(C)c1ccc(OCCCCCCN2CCNCC2)cc1	none
N#CC12CCCCC1CC1CCCCC1(C#N)N2CCO (stereo not given)	CHT inh -5.74 | CHT inh conf inactive | HEK293 CHT ctr inactive
CCc1nn(C(C)C(=O)NC(C)CCc2ccco2)c(=O)c2cc3occc3n12 (stereo not given)	CHT inh -5.9 | CHT inh conf 49% | HEK293 CHT ctr -14
COc1ccc(N(CCCN2C(=O)c3cccc4cccc(c34)C2=O)C(=O)c2ccncc2)cc1	T cruzi inh 55, CHT inh -5.8 | CHT inh conf 69% | HEK293 CHT ctr inactive
CC(C)CCNC(=S)Nc1ccc([N+](=O)[O-])cc1	CHT inh -8.7 | CHT inh conf 23% | HEK293 CHT ctr inactive
CCNc1nc2ccccc2[nH]1	none
O=C(N/N=C/c1cn[nH]c1-c1ccc(Cl)cc1)c1ccc([N+](=O)[O-])cc1	CHT inh -5.1 | CHT inh conf 60% | HEK293 CHT ctr inactive
Cc1ccccc1C(=O)N=c1ccn(-c2nc3ccccc3nc2NS(=O)(=O)c2ccc(F)cc2)cc1	CHT inh -5.9 | CHT inh conf inactive | HEK293 CHT ctr inactive
O=C(Nc1nc(-c2ccccc2)cs1)c1ccccc1NS(=O)(=O)c1ccc(F)cc1	CHT inh -8 | CHT inh conf 42% | HEK293 CHT ctr inactive
CC(CC(=O)NCc1ccc(Cl)cc1)S(=O)(=O)c1ccc2c(c1)NC(=O)CO2 (stereo not given)	none
